Reference: ChEMBL document CHEMBL1155280, “New arylthioindoles and related bioisosteres at the sulfur bridging group. 4. Synthesis, tubulin polymerization, cell growth inhibition, and molecular modeling studies” (J Med Chem, 2009)
One block for each molecule: values may come before it. The source made the active and inactive calls. The calls are words filed in the database; no cut-off is given here.

Columns and labels:
[1] = Inhibition of tubulin polymerization after 20 mins by spectrophotometry
Summary of the method: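 Tubulin 10 μM in 0.8 M monosodium glutamate, pH 6.6, preincubated 15 min at 30 °C with varying drug, chilled on ice. GTP added to 0.4 mM, turbidity at 350 nm followed 20 min at 30 °C. Extent of assembly measured; IC50 ± SD.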

Bos taurus = organism: Bos taurus; experiment: Inhibition of [3H]colchicine binding to bovine tubulin at 5 uM after 10 mins by DEAE-cellulose filter method
MCF7 [2] = experiment: Growth inhibition of human MCF7 cells after 48 hrs by sulforhodamine B assay; assay type: functional, cell-based; conditions: MCF7, 48 h
[3] = Growth inhibition of HSMC; assay type: cell-based; conditions: Homo sapiens
Summary of the method: (§1)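 Human aortic smooth muscle, PtK2 kidney epithelial, rat A10 aortic smooth muscle and HUVEC lines grown as the supplier recommends, under 5% CO2.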

HUVEC = experiment: Growth inhibition of HUVEC; assay type: cell-based; conditions: Homo sapiens; summary of the method: as §1
[4] = Growth inhibition of Potorous tridactylus PtK2 cells; assay type: cell-based; summary of the method: as §1
Saccharomyces cerevisiae [5] = experiment: Toxicity in Saccharomyces cerevisiae assessed as growth inhibition at second dilution at 20 uM after 3 days; assay type: organism-based; conditions: in vivo, 72 h
Summary of the method: (§2)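 S. cerevisiae BY4741 grown at 28 °C in minimal SD medium with 2% glucose. Exponential culture (5 × 10^6 cells/mL) exposed 18 h at 28 °C to compound at 20 μM, washed, resuspended in SD, serially diluted 10-fold, incubated overnight. Spotted onto YPD plates; growth scored by dilution reached after 3 days at 28 °C.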

Saccharomyces cerevisiae [6] = experiment: Toxicity in Saccharomyces cerevisiae assessed as growth inhibition at first dilution at 20 uM after 3 days; assay type: organism-based; conditions: in vivo, 72 h; summary of the method: as §2
HeLa [7] = experiment: Antiproliferative activity against human HeLa cells assessed as cell proliferation at 1 uM after 24 hrs by MTT assay relative to control; assay type: functional; conditions: read-out: Activity
Summary of the method: (§3)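 HeLa and HCT116/chr3 cells grown at 37 °C, 5% CO2 in D-MEM with 10% fetal calf serum (HCT116/chr3 medium plus 500 μg/mL G418). Seeded 1 × 10^3 cells/well, treated 24 h later for 24 h from 10 mM DMSO stock; 1% DMSO solvent control. Quadruplicate, repeated three times; given as % of control ± SD.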

HCT-116 [8] = experiment: Antiproliferative activity against human HCT116 cells expressing mismatch repair gene MLH1 complemented with chromosome 3 assessed as cell proliferation at 1 uM after 24 hrs by MTT assay relative to control; assay type: functional; conditions: HCT-116, 24 h, read-out: Activity; summary of the method: as §3
MCF7 [9] = experiment: Selectivity index, ratio of IC50 for rat A10 cells to IC50 for human MCF7 cells; assay type: functional
Summary of the method: (§4)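 Selectivity index: IC50 in the named nontransformed line divided by IC50 in MCF-7 cells.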

M14 [10] = experiment: Cytotoxicity against human M14 cells after 48 hrs by MTT assay; assay type: functional, cell-based; conditions: for IC50: M14, 48 h
Summary of the method: (§5)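 MTT assay. Seeded 10^5 cells/well, compound added after 24 h at 10, 30, 50, 100, 150, 200 nM for 24 or 48 h. MTT 1 mg/mL, 2 h at 37 °C in dark, formazan dissolved in DMSO, read at 550 nm. Triplicate; 0.5% DMSO control.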

[11] = Growth inhibition of mouse J774.1 cells at 300 nM after 48 hrs by MTT assay relative to control; assay type: cell-based; conditions: read-out: GI
M14 [12] = experiment: Cytotoxicity against human M14 cells at 10 to 200 nM by MTT assay; assay type: functional, cell-based; conditions: TDE = time-dependent effect; summary of the method: as §5
Homo sapiens = organism: Homo sapiens; experiment: Selectivity index, ratio of IC50 for HSMC to IC50 for human MCF7; summary of the method: as §4
HEK293 [13] = experiment: Cytotoxicity against HEK293 cells at 10 to 200 nM by MTT assay; assay type: cell-based; conditions: human, hek293, 0.2 µM; TDE = time-dependent effect; summary of the method: as §5
MCF7 [14] = experiment: Selectivity index, ratio of IC50 for HUVEC to IC50 for human MCF7 cells; summary of the method: as §4
HCT-116 [15] = experiment: Antiproliferative activity against human HCT116 cells expressing mismatch repair gene MLH1 complemented with chromosome 3 assessed as cell proliferation at 0.5 uM after 24 hrs by MTT assay relative to control; assay type: functional; conditions: HCT-116, 24 h, read-out: Activity; summary of the method: as §3
U-937 [16] = experiment: Cytotoxicity against human U937 cells after 48 hrs by MTT assay; assay type: functional, cell-based; conditions: for IC50: U-937, 48 h; summary of the method: as §5
HeLa [17] = experiment: Antiproliferative activity against human HeLa cells assessed as cell proliferation at 0.5 uM after 24 hrs by MTT assay relative to control; assay type: functional; conditions: read-out: Activity; summary of the method: as §3
M14 [18] = experiment: Cytotoxicity against human M14 cells assessed as effect on cell morphology at 300 nM after 48 hrs by time-lapse microscopy; assay type: functional, cell-based
Summary of the method: (§6)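 Morphology of HEK and M14 cells followed by time-lapse microscopy in 96-well plates at 37 °C, 5% CO2, with images captured every hour over 48 h.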

A10 = experiment: Growth inhibition of rat A10 cells; assay type: cell-based; summary of the method: as §1
HEK293 [19] = experiment: Cytotoxicity against HEK293 cells assessed as effect on cell morphology at 300 nM after 48 hrs by time-lapse microscopy; assay type: cell-based; conditions: human, hek293, 48 h, 0.3 µM; summary of the method: as §6
U-937 [20] = experiment: Cytotoxicity against human U937 cells at 10 to 200 nM by MTT assay; assay type: functional, cell-based; conditions: TDE = time-dependent effect; summary of the method: as §5
HEK293 [21] = experiment: Cytotoxicity against HEK293 cells after 48 hrs by MTT assay; assay type: cell-based, Homo sapiens; conditions: for IC50: Homo sapiens, HEK293, 48 h; for Activity: human, hek293, 48 h; summary of the method: as §5
MCF7 [22] = experiment: Selectivity index, ratio of IC50 for Potorous tridactylus PtK2 cells to IC50 for human MCF7 cells; assay type: functional; summary of the method: as §4

Compound: COc1cc(Sc2c[nH]c3ccccc23)cc(OC)c1OC
inhibition (Bos taurus): 68% | IC50 [1]: 2.6 µM

Compound: COc1cc(Sc2c[nH]c3ccc(Cl)cc23)cc(OC)c1OC
inhibition (Bos taurus): 51% | IC50 [1]: 2.6 µM

Compound: CC(=O)O[C@H]1C(=O)[C@@]2(C)[C@H]([C@H](OC(=O)c3ccccc3)[C@]3(O)C[C@H](OC(=O)[C@H](O)[C@@H](NC(=O)c4ccccc4)c4ccccc4)C(C)=C1C3(C)C)[C@]1(OC(C)=O)CO[C@@H]1C[C@@H]2O [PACLITAXEL]
IC50 [3]: 0.006 µM | IC50 (HUVEC): 0.007 µM | IC50 [4]: 0.021 µM

Compound: COc1cc(C(=O)c2c[nH]c3ccc(Cl)cc23)cc(OC)c1OC
inhibition (Bos taurus): 44% | IC50 (MCF7 [2]): 0.053 µM | IC50 [1]: 2.5 µM

Compound: COC(=O)c1[nH]c2ccc(OC)cc2c1C(=O)c1cc(OC)c(OC)c(OC)c1
growth at 1 µM (HeLa [7]): 54% | IC50 [3]: 0.035 µM | inhibition (Bos taurus): 78% | growth at 1 µM (HCT-116 [8]): 55% | Ratio IC50 (MCF7 [9]): 5.6 | Activity (M14 [10]): Dose-dependent effect | IC50 (M14 [10]): 0.1 µM | IC50 (MCF7 [2]): 0.017 µM | inhibition at 48 h, 0.3 µM [11]: 20% | Activity (M14 [12]): tde | Ratio IC50 (Homo sapiens): 2.1 | IC50 (HUVEC): 0.11 µM | Activity (HEK293 [13]): tde | Ratio IC50 (MCF7 [14]): 6.5 | growth at 0.5 µM (HCT-116 [15]): 57% | Activity (U-937 [16]): Dose-dependent effect | IC50 (U-937 [16]): 0.155 µM | growth at 0.5 µM (HeLa [17]): 55% | Activity (M14 [18]): Active | IC50 (A10): 0.095 µM | Activity (HEK293 [19]): Toxic | Activity (U-937 [20]): tde | IC50 (HEK293 [21]): 0.14 µM | Activity (HEK293 [21]): Dose-dependent effect | IC50 [1]: 0.67 µM | Ratio IC50 (MCF7 [22]): 11 | IC50 [4]: 0.19 µM

Compound: COC(=O)c1[nH]c2ccc(OC)cc2c1C(O)c1cc(OC)c(OC)c(OC)c1 (stereo not drawn)
IC50 [1]: > 40 µM

Compound: COc1ccc2[nH]cc(Cc3cc(OC)c(OC)c(OC)c3)c2c1
IC50 [1]: 14 µM

Compound: COC(=O)c1[nH]c2ccccc2c1Sc1cc(OC)c(OC)c(OC)c1
inhibition (Bos taurus): 74% | IC50 [1]: 2.9 µM

Compound: COC(=O)c1[nH]c2ccccc2c1C(=O)c1cc(OC)c(OC)c(OC)c1
inhibition (Bos taurus): 49% | IC50 (MCF7 [2]): 0.033 µM | IC50 [1]: 2.7 µM

Now from value to molecule, other results behind:

IC50 [1]: 28 µM
Compound: COc1cc(Cc2c[nH]c3ccccc23)cc(OC)c1OC

inhibition (Bos taurus): 39% | IC50 (MCF7 [2]): 0.23 µM | IC50 [1]: 2.5 µM
Compound: CCOC(=O)c1[nH]c2ccc(Cl)cc2c1Cc1cc(OC)c(OC)c(OC)c1

IC50 [1]: > 40 µM
Compound: CCOC(=O)c1cn(Cc2cc(OC)c(OC)c(OC)c2)cn1

IC50 [1]: > 40 µM
Compound: CCOC(=O)c1c(C)c(C)c(C)n1Cc1cc(OC)c(OC)c(OC)c1

IC50 (MCF7 [2]): > 2.5 µM | IC50 [1]: > 40 µM
Compound: COc1cc(Cn2cccc2C(=O)O)cc(OC)c1OC
Activity (Saccharomyces cerevisiae [5]): Non-toxic | Activity (Saccharomyces cerevisiae [6]): Toxic

inhibition (Bos taurus): 49% | IC50 (MCF7 [2]): 0.087 µM | IC50 [1]: 1.7 µM
Compound: COC(=O)c1[nH]c2ccc(Cl)cc2c1Cc1cc(OC)c(OC)c(OC)c1

IC50 [1]: > 40 µM
Compound: CCOC(=O)c1c(C)cc(C)n1Cc1cc(OC)c(OC)c(OC)c1

IC50 [1]: 5.4 µM
Compound: CCOC(=O)c1[nH]c2ccccc2c1Cc1cc(OC)c(OC)c(OC)c1

IC50 [1]: > 40 µM
Compound: CCOC(=O)c1[nH]c2ccc(Cl)cc2c1CCc1cc(OC)c(OC)c(OC)c1

inhibition (Bos taurus): 59% | IC50 (MCF7 [2]): 0.033 µM | IC50 [1]: 1.4 µM
Compound: COC(=O)c1[nH]c2ccc(OC)cc2c1Cc1cc(OC)c(OC)c(OC)c1
growth at 1 µM (HeLa [7]): 51% | IC50 [3]: 0.07 µM | growth at 1 µM (HCT-116 [8]): 69% | Ratio IC50 (MCF7 [9]): 3.9 | Activity (M14 [10]): Dose-dependent effect | IC50 (M14 [10]): 0.137 µM | inhibition at 48 h, 0.3 µM [11]: 20% | Activity (M14 [12]): tde | Ratio IC50 (Homo sapiens): 2.1 | IC50 (HUVEC): 0.17 µM | Activity (HEK293 [13]): tde | Ratio IC50 (MCF7 [14]): 5.2 | growth at 0.5 µM (HCT-116 [15]): 69% | Activity (U-937 [16]): Dose-dependent effect | IC50 (U-937 [16]): 0.189 µM | growth at 0.5 µM (HeLa [17]): 52% | Activity (M14 [18]): Active | IC50 (A10): 0.13 µM | Activity (HEK293 [19]): Toxic | Activity (U-937 [20]): tde | IC50 (HEK293 [21]): 0.181 µM | Activity (HEK293 [21]): Dose-dependent effect | Ratio IC50 (MCF7 [22]): 5.8 | IC50 [4]: 0.19 µM

IC50 [1]: > 40 µM
Compound: CCOC(=O)c1[nH]c2ccc(Cl)cc2c1C(=O)C(=O)c1cc(OC)c(OC)c(OC)c1
